Test results as given in ChEMBL document CHEMBL3286385, “Novel 1-[4-(Aminosulfonyl)phenyl]-1H-1,2,4-triazole derivatives with remarkable selective COX-2 inhibition: design, synthesis, molecular docking, anti-inflammatory and ulcerogenicity studies” (Eur J Med Chem, 2014).

Key:
[1] = target: T1, Prostaglandin G/H synthase 1 (Ovis aries, UniProt P05979); assay: Inhibition of ovine COX1 using ADHP as substrate after 20 mins by fluorescence assay
T1 sequence (P05979 whole entry): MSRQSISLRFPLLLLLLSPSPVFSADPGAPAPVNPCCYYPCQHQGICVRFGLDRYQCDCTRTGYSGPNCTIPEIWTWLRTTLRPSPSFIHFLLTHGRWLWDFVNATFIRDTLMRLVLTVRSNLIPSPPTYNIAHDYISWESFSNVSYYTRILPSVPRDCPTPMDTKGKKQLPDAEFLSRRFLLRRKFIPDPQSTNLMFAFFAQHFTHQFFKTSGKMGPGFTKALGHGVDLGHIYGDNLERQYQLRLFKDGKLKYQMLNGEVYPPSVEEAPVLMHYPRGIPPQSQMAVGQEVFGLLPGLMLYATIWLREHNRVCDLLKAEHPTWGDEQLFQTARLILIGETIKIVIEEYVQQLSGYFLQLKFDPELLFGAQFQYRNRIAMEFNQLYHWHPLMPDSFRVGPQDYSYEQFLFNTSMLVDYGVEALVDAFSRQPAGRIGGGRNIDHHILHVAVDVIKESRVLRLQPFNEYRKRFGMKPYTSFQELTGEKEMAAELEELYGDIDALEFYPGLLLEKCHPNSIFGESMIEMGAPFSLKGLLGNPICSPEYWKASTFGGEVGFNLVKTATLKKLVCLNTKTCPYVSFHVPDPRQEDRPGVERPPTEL
Outline: (§1)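 Ovine COX-1 or human recombinant COX-2 was preincubated 20 min at room temperature with a range of compound concentrations in 100 mM Tris-HCl pH 8.0, heme and ADHP. Arachidonic acid was then added for 2 min at room temperature, and resorufin fluorescence was read. IC50 came from the dose-response curve (triplicate determinations). Selectivity index = COX-1 IC50/COX-2 IC50.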

Rattus norvegicus [2] = assay: Antiinflammatory activity against albino rat assessed as inhibition of carrageenan-induced paw edema at 0.28 mmol/kg, po administered 30 mins prior to carrageenan challenge measured after 3 hrs relative to control; format: functional
Outline: (§2)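 Adult male albino rats (120–140 g), in groups of four, were fasted 24 h with water allowed. Compounds were given orally as a suspension in 0.5% w/v CMC in water, and controls received CMC alone. After 30 min, 0.1 mL of 1% carrageenan in saline was injected subplantar into the right hind paw and saline into the left. Paw thickness was measured by caliper. % inhibition = [(VR−VL)control − (VR−VL)treated]/(VR−VL)control; one-way ANOVA.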

[3] = Selectivity index, ratio of IC50 for ovine COX1 to IC50 for human recombinant COX2; outline: as §1
Rattus norvegicus [4] = assay: Antiinflammatory activity against albino rat assessed as inhibition of carrageenan-induced paw edema at 0.28 mmol/kg, po administered 30 mins prior to carrageenan challenge measured after 3 hrs relative to indomethacin; format: functional; parameters: scale not given: the % may be the effect or the level left
Rattus norvegicus [5] = assay: Antiinflammatory activity against albino rat assessed as inhibition of carrageenan-induced paw edema at 0.28 mmol/kg, po administered 30 mins prior to carrageenan challenge measured after 1 hr relative to control; format: functional; outline: as §2
Rattus norvegicus [6] = assay: Antiinflammatory activity against albino rat assessed as inhibition of carrageenan-induced paw edema at 0.28 mmol/kg, po administered 30 mins prior to carrageenan challenge measured after 5 hrs relative to control; format: functional; outline: as §2
Rattus norvegicus [7] = assay: Antiinflammatory activity against albino rat assessed as inhibition of carrageenan-induced paw edema at 0.28 mmol/kg, po administered 30 mins prior to carrageenan challenge measured after 4 hrs relative to control; format: functional; outline: as §2
Rattus norvegicus [8] = assay: Antiinflammatory activity against albino rat assessed as inhibition of carrageenan-induced paw edema at 0.28 mmol/kg, po administered 30 mins prior to carrageenan challenge measured after 3 hrs relative to celecoxib; format: functional; parameters: scale not given: the % may be the effect or the level left
[9] = target: T2, Prostaglandin G/H synthase 2 (Homo sapiens, UniProt P35354); assay: Inhibition of human recombinant COX2 using ADHP as substrate after 20 mins by fluorescence assay; outline: as §1
T2 sequence (P35354 whole entry): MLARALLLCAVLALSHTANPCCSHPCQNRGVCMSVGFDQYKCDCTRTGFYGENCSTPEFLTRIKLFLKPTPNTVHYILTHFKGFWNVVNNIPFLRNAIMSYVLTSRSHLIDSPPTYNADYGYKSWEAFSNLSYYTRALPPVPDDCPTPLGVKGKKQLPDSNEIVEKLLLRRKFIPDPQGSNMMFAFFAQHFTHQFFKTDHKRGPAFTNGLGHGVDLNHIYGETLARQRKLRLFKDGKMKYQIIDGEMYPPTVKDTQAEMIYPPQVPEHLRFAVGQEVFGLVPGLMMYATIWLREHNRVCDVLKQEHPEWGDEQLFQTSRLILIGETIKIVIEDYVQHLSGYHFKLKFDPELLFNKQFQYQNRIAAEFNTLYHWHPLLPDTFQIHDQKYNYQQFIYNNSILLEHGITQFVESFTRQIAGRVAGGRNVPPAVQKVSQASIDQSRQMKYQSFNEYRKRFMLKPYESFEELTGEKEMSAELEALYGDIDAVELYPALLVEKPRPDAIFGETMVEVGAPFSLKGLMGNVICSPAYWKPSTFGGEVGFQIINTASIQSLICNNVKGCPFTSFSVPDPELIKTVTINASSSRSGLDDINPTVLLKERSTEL

Rattus norvegicus [10] = assay: Antiinflammatory activity against albino rat assessed as inhibition of carrageenan-induced paw edema at 0.28 mmol/kg, po administered 30 mins prior to carrageenan challenge measured after 2 hrs relative to control; format: functional; outline: as §2
Rattus norvegicus [11] = assay: Gastric toxicity in rat assessed as ulcer index at 0.28 mmol/kg, po; format: organism-based; details: in vivo

Compound	IC50 [1] [µM]	inhibition in vivo at 280 µmol/kg (Rattus norvegicus [2]) [%]	Ratio IC50 [3]	Activity (Rattus norvegicus [4]) [%]	inhibition in vivo at 280 µmol/kg (Rattus norvegicus [5]) [%]	inhibition in vivo at 280 µmol/kg (Rattus norvegicus [6]) [%]	inhibition in vivo at 280 µmol/kg (Rattus norvegicus [7]) [%]	Activity (Rattus norvegicus [8]) [%]	IC50 [9] [µM]	inhibition in vivo at 280 µmol/kg (Rattus norvegicus [10]) [%]	UI (Rattus norvegicus [11])
NS(=O)(=O)c1ccc(-n2nc(C(=O)NC3CCCCC3)nc2-c2ccccc2)cc1	> 1000	65	> 1520	82	20	42	53	94	0.66	43	0
NS(=O)(=O)c1ccc(-n2nc(C(=O)Nc3ccc(Cl)cc3)nc2-c2ccccc2)cc1	> 1000	67	> 2130	85	36	44	53	97	0.47	62	0.5
Cc1ccc(NC(=O)c2nc(-c3ccccc3)n(-c3ccc(S(N)(=O)=O)cc3)n2)cc1	516	76	271	96	40	65	71	110	1.9	47	1
NS(=O)(=O)c1ccc(-n2nc(C(=O)NCc3ccccc3)nc2-c2ccccc2)cc1	> 1000	58	> 588	73	42	29	36	84	1.7	47	3
COc1ccc2c(c1)c(CC(=O)O)c(C)n2C(=O)c1ccc(Cl)cc1 [INDOMETHACIN]		79		100	54	84	81			66	39
COc1ccc(NC(=O)c2nc(-c3ccccc3)n(-c3ccc(S(N)(=O)=O)cc3)n2)cc1OC	346	72	266	91	22	60	63	104	1.3	52	0
CC(C)NC(=O)c1nc(-c2ccccc2)n(-c2ccc(S(N)(=O)=O)cc2)n1	> 1000	55	> 62.5	70	21	43	44	80	16	43	0
